An excerpt weighted towards active compounds, which were near 3.6% of everything screened.
Beta apoptosis: inhibitors of cytokine-induced beta cell apoptosis, primary screen, luminescence. 300,000 tested, 0.8% active. protection from apoptosis, % (no concentration beside the values). AID 435005, 2010. INS-1E cytokine-induced death, ATP luminescence, 48 h; percent of positive-control rescue, neutral wells zero;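 active = Every replicate reaches about 75%, or at least half do and their mean reaches it too, limit read from the data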;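 also: 0% = cytokine-treated negative control wells and 100% = positive control rescue; higher means more ATP so stronger rescue from cytokine killing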
SKKanGAS inh: S. pyogenes SKKanGAS growth inhibitors in kanamycin, primary screen, streptokinase expression inhibitor project, SKKanGAS strain, BacTiter-Glo luminescence; 6 h; inhibition, % at 7.5 µM; 300,000 tested, 1.3% active; AID 1662, 2009;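 active = mean replicate score, as percent of positive control median, at least 50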;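 also: strain carries kanamycin resistance gene driven by streptokinase promoter and grows in 40 µg/ml kanamycin; loss of luminescence reflects streptokinase promoter inhibition or plain growth inhibition; 0% = median of DMSO wells and 100% = positive control at its reference dose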
T cruzi repl: inhibitors of intracellular T. cruzi growth, primary screen, luminescence, NIH3T3 host cells. T. cruzi beta-gal in NIH3T3, 90 h. inhibition, % (no concentration beside the values). 300,000 tested, 1.4% active;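 active = mean inhibition across valid replicates above about 55%, limit read from the data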;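 also: signal also drops with host cell toxicity which is not excluded here; 0% = plate median of DMSO wells and 100% = zero luminescence signal; higher percent means less beta-gal luminescence so fewer parasites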
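Test system: β-gal T. cruzi (Tulahuen C4) inside NIH/3T3 cells / Quantity: 5,000 cells/well / Measured by: luminescence from GalScreen with 0.05% NP40, read after 60 min / Medium: DMEM plus 2% FBS / Measure: parasite load inhibition, % / Reagent: Tulahuen C4 trypomastigotes, 5000/well / Schedule: co-culture of at least 90 h after 3 h attachment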
PfHsp90 yeast 2: growth inhibition of PfHsp90-expressing yeast, primary screen, antimalarial PfHsp90 inhibitor project, S. cerevisiae, BacTiter-Glo luminescence, single point, set 2; BacTiter-Glo ATP, 48 h; yeast lacking PDR1 and PDR3 efflux regulators; inhibition, % at 9.4 µM; 310,000 tested, 0.32% active; AID 504621, 2011;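 active = every replicate shows inhibition above about 80%, whatever the replicate mean, limit read from the data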;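 also: 0% = DMSO neutral controls and 100% = 20 µM radicicol positive controls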
HIF activator: HIF pathway transcriptional activators, primary screen, cell-based, U2OS HRE-luciferase, luminescence; U2OS HRE-luciferase reporter; normalized: DMSO 0%, desferrioxamine 100%; activation, % at 7.5 µM (by protocol); 300,000 tested, 0.32% active; AID 1910, 2009;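 active = mean activation of at least 10% of the iron chelator positive control signal, with at least half of replicates also reaching 10%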
CSC inhib: cancer stem cell viability inhibitors, primary screen, luminescence. inhibition, % at 7.5 µM. 300,000 tested, 1.1% active. cancer stem cell-like cells viability. AID 2717, 2010; in the data active = inhibition above about 75%; tested in HMLE shEcad cells
Active calls of the source: *; u = inconclusive; x = no result given.

SMILES	Beta apoptosis	SKKanGAS inh	T cruzi repl	PfHsp90 yeast 2	HIF activator	CSC inhib
CC(C)c1ccc(C(C(=O)NC2CCCCC2)N(C(=O)c2csnn2)C2CC2)cc1 (stereo not drawn)	3	8	25	-20	0	x
CCN(CC)C(=O)c1cc(-c2ccc3c(c2)OCO3)on1	-5	-1	2	-9	-3	-14
COc1ccc(NC(=O)C2=CN3CCS(=O)(=O)N=C3C=C2)c(OC)c1	-3	x	x	7	x	-9
CCOc1ccc(-n2c(C)cc(/C=N/N(C)C)c2C)cc1	2	20	56*	-15	0	-3
CCOC(=O)c1[nH]c(C)c(C(=O)OCC(=O)NC(C)c2ccc(F)cc2)c1C (stereo not drawn)	10	x	x	2	x	x
COc1ccc(/C=C/C(=O)NC(=S)N2CCN(c3ccccc3OC)CC2)cc1	-6	59*	-9	-11	0	0
O=[N+]([O-])c1ccccc1/C=N/NC1=NCCN1	-2	-1	13	3	0	8
Cc1nc(N2CCCCC2)c2c(C)c(C(=O)Nc3cccc(C(F)(F)F)c3)sc2n1	27	43	65*	26	-1	x
COc1ccccc1C(=O)NCCC(=O)Nc1nc2ccccc2[nH]1	-10	-16	-4	4	0	5
O=C(CSc1cccc[n+]1[O-])NC1CCCCC1	0	x	x	-18	x	-28
CSc1ccc(CN2CCCC(CNC(=O)c3ccc(F)cc3)C2)cc1 (stereo not drawn)	0	-9	63*	1	0	-4
COc1cccc(NC(=O)Cc2csc(NC(=O)Nc3ccccc3OC)n2)c1	x	-10	6	-9	0	-11
CC12CC3CC(C)(C1)CC(C(=O)NC1=NCCS1)(C3)C2	-2	39	4	3	-1	-11
N#C/C(=C/c1cn(-c2ccccc2)nc1-c1cccc(OCc2ccc(F)cc2)c1)C(=O)NCCCn1ccnc1	-1	u	63*	35	-2	99*
COc1ccc(/C=C/C(=O)NC(=S)NNC(=O)c2cccnc2)cc1OC	-4	19	9	-10	0	-9
Cc1ccccc1CNc1ccc(C(CC(N)=O)NC(=O)c2ccccc2)cc1[N+](=O)[O-] (stereo not drawn)	4	-1	-7	4	-1	78*
COc1ccc(-n2c(-c3ccc(Br)cc3)c[n+]3c2CCc2ccccc2-3)cc1	104*	-8	60*	37	1	7
O=C(Cn1nnnc1CN1CCOCC1)N1CCC(c2cccc(Cl)c2)C1 (stereo not drawn)	-4	-3	-1	1	0	-8
COc1ccc(N2CCN(C(=O)c3ccc(Cn4c(=S)[nH]c5ccc(N6CCOCC6)cc5c4=O)cc3)CC2)cc1	14	19	68*	x	1	46
Cc1onc(-c2c(F)cccc2Cl)c1C(=O)Nc1cc(S(=O)(=O)N2CCCCC2)ccc1O	x	x	x	16	x	x
CCNc1nc(N)nc(Oc2ccc(OCCOc3ccc(Cl)cc3Cl)nn2)n1	4	-5	66*	18	0	21
O=S(=O)(N[C@H]1C[C@@H](NS(=O)(=O)OCC(Cl)(Cl)Cl)C2CCCCC21)OCC(Cl)(Cl)Cl (stereo partly drawn)	3	93*	-4	15	0	76*
CCCCNC(=O)C(c1ccc(OCC(=O)OC)c(C(=O)OC)c1)N(CCOC)C(=O)CCCCCN1C(=O)NC(c2ccc(-c3ccccc3)cc2)C(C(=O)OCc2ccccc2)=C1C (stereo not drawn)	-2	25	21	x	-3	125*
CCOC(=O)c1c(CSc2nc(C)cc(C)c2C#N)n(C)c2cc(Br)c(OC(C)=O)cc12	111*	3	-1	-26	x	6
COc1cc2oc3ccc(C#Cc4ccccn4)cc3c(=O)c2cc1OC	x	9	59*	-9	1	7
SMILES	Beta apoptosis	SKKanGAS inh	T cruzi repl	PfHsp90 yeast 2	HIF activator	CSC inhib
Cc1cccc(OCC(=O)Nc2ccc(C(=O)Nc3ccccc3C(=O)O)cc2)c1C	-5	58*	9	-5	0	-2
CC(Oc1cccnc1[N+](=O)[O-])C(=O)N1CCc2ccccc21 (stereo not drawn)	1	x	x	x	x	8
O=C(NNC(=O)c1cc(F)c(F)cc1Cl)c1ccc(NS(=O)(=O)c2cccs2)cc1	4	x	x	-7	x	-1
CCc1ccccc1N(CC(=O)NC(C)C)C(=O)CCC(=O)Nc1nccs1	-9	3	2	-12	-2	-9
O=C(NNC(=O)c1ccccc1F)c1ccc(S(=O)(=O)N2CCCCC2)cc1	0	x	x	-1	x	7
CCOc1ccc(/C=C/C(O)=C2/C(=O)N(C)C3(C)CC2c2ccccc2O3)cc1OC (stereo not drawn)	0	0	35	-5	1	78*
CCOc1ccc(C(=O)COC(=O)c2nc3nccc(C)n3n2)cc1	1	x	x	x	x	x
CN1CCN(CC(C)(C)NS(=O)(=O)c2ccc(Cl)cc2)CC1	-2	-6	70*	-2	0	48
CC(C)N(Cc1ccccc1)C(=O)COC(=O)C1CCCCC1	-6	x	x	9	x	12
Cc1nn(-c2ccccc2)c(N2CCCCC2)c1/C=N/O	-10	-3	15	-3	0	164*
O=[N+]([O-])c1ccccc1N/N=C/c1cccc(O)c1O	20	5	-24	-75	2	86*
C=CCC1S/C(=N/N=C/c2cccs2)NC1=O (stereo not drawn)	7	-3	-25	-28	0	1
Cc1ccc(S(=O)(=O)N(C)c2ccc(OCc3cccc(C)c3)cc2)cc1	-2	-8	9	-45	0	77*
COc1ccc(CCNC(=O)COc2ccc(S(=O)(=O)NC(C)C)cc2Cl)cc1OC	-1	2	2	x	0	-8
CCC1(c2ccccc2)NC(=O)N(CC(=O)Nc2ccc(S(N)(=O)=O)cc2)C1=O (stereo not drawn)	5	0	-7	29	0	0
NC(=S)N/N=C/c1c(O)c(Br)cc2oc3c(c12)CCCC3	82*	87*	18	-29	x	39
CC(C)c1ccc(NC(=O)CCc2ccccc2)cc1	19	2	3	-14	12*	u
Cc1onc(-c2c(Cl)cccc2Cl)c1C(=O)N=C(N)N1CCOCC1	-6	-1	-15	2	0	2
CCOCCCNC(=O)CN1C(=O)COc2ccc(S(=O)(=O)N3CCCCCC3)cc21	x	0	-1	10	1	x
CCCCOc1ccc(C(=O)NCC(=O)OC2CCOC2=O)cc1 (stereo not drawn)	-5	-3	-9	-17	305*	-12
CC(=O)Nc1ccccc1	x	x	x	8	x	x
